According to ChEMBL document CHEMBL4808187, “Antiarrhythmic Hit to Lead Refinement in a Dish Using Patient-Derived iPSC Cardiomyocytes” (J Med Chem, 2021):
Active and inactive are the calls of the source. No cut-off for these calls is given here.

How the values were obtained:
[1] = Inhibition of sodium channel (unknown origin) expressed in HEK cells assessed as reduction in late inward sodium current by automated patch clamp method; type: cell-based; settings: Homo sapiens, HEK293
[2] = Antiarrhythmic activity in hiPSC-CMs assessed as fold prolongation of action potential relative to control; settings: human, ipsc-cm
[3] = Antiarrhythmic activity in hiPSC-CMs assessed as cessation dose of cell beating; settings: human, ipsc-cm
[4] = (§1) Antiarrhythmic activity in patient-derived hiPSC-CMs carrying LQT3 mutation assessed as cessation dose for cell beating; type: functional, Homo sapiens, iPSC-CM
Homo sapiens = organism: Homo sapiens; test: Selectivity index, ratio of IC50 for potassium channel (unknown origin) expressed in CHO cells assessed as reduction in potassium current to IC50 for sodium channel (unknown origin) expressed in HEK cells assessed as reduction in late inward sodium current
[5] = (§2) Antiarrhythmic activity in patient-derived hiPSC-CMs carrying LQT3 mutation assessed as fold shortening of action potential duration relative to control; type: functional, Homo sapiens, iPSC-CM
[6] = Antiarrhythmic activity in patient-derived hiPSC-CMs carrying LQT3 mutation assessed as shortening of action potential duration; type: functional, Homo sapiens; settings: ipsc-cm
[7] = Antiarrhythmic activity in hiPSC-CMs assessed as dose for induction of early after depolarizations; settings: human, ipsc-cm
[8] = (§3) Antiarrhythmic activity in patient-derived hiPSC-CMs carrying LQT3 mutation assessed as shortening dose of action potential; type: functional, Homo sapiens, iPSC-CM
[9] = Inhibition of potassium channel (unknown origin) expressed in CHO cells assessed as reduction in potassium current by automated patch clamp method; type: cell-based
[10] = Inhibition of sodium channel (unknown origin) expressed in HEK cells assessed as reduction in peak sodium current by automated patch clamp method; type: cell-based; settings: Homo sapiens, HEK293
[11] = Antiarrhythmic activity in hiPSC-CMs assessed as prolongation of action potential; parameters: species or system Homo sapiens, iPSC-CM; settings: ipsc-cm
iPSC-CM [12] = test: as §2; type: functional; settings: Homo sapiens
iPSC-CM [13] = test: as §3; type: functional; settings: Homo sapiens
[14] = Potency index, ratio of mexiletine EC50 to test compound EC50 for antiarrhythmic activity in hiPSC-CMs expressing LQT3 mutation assessed as shortening of action potential duration; type: functional, Homo sapiens, iPSC-CM
iPSC-CM [15] = test: as §1; type: functional; settings: Homo sapiens
[16] = Metabolic stability in human liver microsomes assessed as compound remaining at 50 uM after 1 hr by HPLC method; type: ADME, Microsome; settings: read-out: Stabilty
In short: (§4)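 Human liver microsomes (0.4–0.5 mg protein) or S-9 (1 mg) with 50 μM compound in 50 mM potassium phosphate pH 7.4 plus NADPH-generating system, 37 °C shaking for 0, 7, 15, 30, 60 min; stopped with cold acetonitrile; HPLC C18, isocratic water/acetonitrile with 0.05% TFA, UV 275.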

[17] = Metabolic stability in human liver S9 fraction assessed as compound remaining at 50 uM after 1 hr by HPLC method; type: ADME, subcellular; settings: read-out: Stabilty; in short: as §4

Compound | IC50 [1] [µM] | IC50 [9] [µM] | IC50 [10] [µM] | remaining at 1 h, 50 µM [16] [%] | remaining at 1 h, 50 µM [17] [%] | fold change (FC) [2] | Activity [3] | Activity [4] [µM] | Ratio IC50 (Homo sapiens) | fold change (FC) [5] | EC50 ([6]; read-out: EC50) [µM] | Activity [7] | Activity [8] [µM] | EC50 [11] | Activity [2] | fold change (FC) (iPSC-CM [12]) | EC50 [6] | Activity (iPSC-CM [13]) | Ratio EC50 [14] | Activity (iPSC-CM [15])
Cc1cccc(C)c1OCC(N)C(C)(C)C.Cl (stereo not drawn) | 11.4 | 27.6 | 91.4 | – | – | – | Not Active | 22 | 2.42 | 1.182 | < 0.8 | 7.4 µM | 2.5 | Not Active | – | – | – | – | – | –
CCCNC(COc1cccc(C)c1C)c1ccccc1.Cl (stereo not drawn) | – | – | – | – | – | – | Not Active | 133 | – | – | – | Not Active | – | – | Not Active | inactive | Not Active | inactive | – | –
Cc1ccc(C(N)COc2c(C)cccc2C)cc1.Cl (stereo not drawn) | – | – | – | – | – | – | 66 µM | 66 | – | 1.588 | – | Not Active | 22 | Not Active | – | – | Not Active | – | 7 | –
CCNC(COc1cccc(C)c1C)c1ccccc1.Cl (stereo not drawn) | – | – | – | – | – | – | 133 µM | 22 | – | – | – | Not Active | – | – | Not Active | inactive | Not Active | inactive | – | –
Cc1cccc(C)c1OC[C@H](C)N [(S)-MEXILETINE] | – | 54.3 | 128 | > 95 | > 95 | – | Not Active | – | – | – | 0.8 | 200 µM | 22 | – | – | – | – | – | – | inactive
Cc1cccc(C)c1OCC(C)NC(=O)c1ccccc1.Cl (stereo not drawn) | – | – | – | – | – | – | 66 µM | 133 | – | 1.45 | 133 | Not Active | 66 | Not Active | – | – | – | – | 9 | –

Now from value to molecule, other results behind:

IC50 [1] [µM] | IC50 [9] [µM] | IC50 [10] [µM] | remaining at 1 h, 50 µM [16] [%] | remaining at 1 h, 50 µM [17] [%] | Compound | fold change (FC) [2] | Activity [3] | Activity [4] [µM] | Ratio IC50 (Homo sapiens) | fold change (FC) [5] | EC50 ([6]; read-out: EC50) [µM] | Activity [7] | Activity [8] [µM] | EC50 [11] | Activity [2] | fold change (FC) (iPSC-CM [12]) | EC50 [6] | Activity (iPSC-CM [13]) | Ratio EC50 [14] | Activity (iPSC-CM [15])
10 | 45.8 | 76.8 | – | – | Cc1cc(C)cc(OCC(N)C2CC2)c1.Cl (stereo not drawn) | 2.12 | 200 µM | 200 | 4.6 | 1.15 | 2.06 | 66 µM | 22 | – | – | – | – | – | – | –
0.753 | 5.1 | 38 | – | – | COCCNC(COc1cc(C)cc(C)c1)c1ccccc1.Cl (stereo not drawn) | – | 200 µM | 200 | 6.8 | – | – | Not Active | – | – | Not Active | inactive | Not Active | inactive | – | –
1.03 | 9.2 | 10.9 | – | – | Cc1cccc(OCC(N)c2ccccc2)c1C.Cl (stereo not drawn) | – | 133 µM | 66 | 8.9 | 1.406 | – | Not Active | 22 | Not Active | – | – | Not Active | – | – | –
1.02 | 16.8 | 45.1 | – | – | Cl.OCCNC(COc1cc(C(F)(F)F)cc(C(F)(F)F)c1)c1ccccc1 (stereo not drawn) | – | 66 µM | 22 | 16.5 | 1.5 | – | Not Active | 7.4 | – | Not Active | – | Not Active | – | – | –
– | 84 | 129 | > 95 | > 95 | Cc1cccc(C)c1OC[C@@H](C)N [(R)-MEXILETINE] | – | Not Active | – | – | – | 0.96 | 200 µM | 7.4 | – | – | – | – | – | – | inactive
